Laboratory results: ChEMBL document CHEMBL1153551, “Resveratrol modulates phagocytosis of bacteria through an NF-kappaB-dependent gene program” (Antimicrob Agents Chemother, 2008)
Calls of active or inactive are those of the source.

Legend:
[1] = test system: HEK293; test: Inhibition of phagocytosis of heat killed FITC-conjugated Staphylococcus aureus 209P in HEK293 at 100 uM after 1 hr; type: functional, cell-based; settings: Homo sapiens
Outline: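 293/DC-SIGN cells (5 × 10⁵/ml) were plated the day before, washed and treated 1 h with resveratrol. Heat-killed FITC-E. coli or S. aureus were added for 1 h at various cell:bacterium ratios. Trypan blue (0.2%) quenched surface fluorescence and 1% paraformaldehyde fixed the cells. Flow cytometry MFI, triplicates.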

[2] = test system: THP-1; test: Inhibition of phagocytosis of FITC-conjugated Staphylococcus aureus 209P in human THP1 cells using trypan blue staining after 60 mins by flow cytometry; type: functional, cell-based
[3] = test system: RAW264.7; test: Inhibition of phagocytosis of FITC-conjugated Escherichia coli K12 in mouse RAW264.7 cells assessed as reduction in ratio of number of bacterial cells to phagocytes using trypan blue staining by flow cytometry; type: functional, cell-based
Outline: (§1)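 THP-1 or RAW264.7 cells received resveratrol for 1 h serum-free, then a range of doses of heat-killed FITC-E. coli or FITC-S. aureus. Trypan blue (0.2%) quenched bound bacteria and 1% paraformaldehyde fixed the cells. Flow cytometry MFI of internalized bacteria was plotted against bacterial dose; triplicates.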

[4] = test system: THP-1; test: Inhibition of phagocytosis of FITC-conjugated Escherichia coli K12 in human THP1 cells using trypan blue staining after 40 mins by flow cytometry; type: functional, cell-based
Outline: (§2)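 Serum-free THP-1 or RAW264.7 cells were treated 1 h with resveratrol, then incubated 0, 20, 40, 60 or 80 min with heat-killed FITC-E. coli at 1:100 cell:bacterium. Outer fluorescence was quenched with 0.2% trypan blue and cells fixed in 1% paraformaldehyde. Internalized fluorescence was read as flow cytometry MFI; mean and SD of triplicates.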

[5] = test system: THP-1; test: Inhibition of FSL-1-induced increase in phagocytosis of FITC-conjugated Escherichia coli K12 in human THP1 cells assessed as reduction in number of cells phagocytosing bacteria per cell after 1 hr by CLSM; type: functional, cell-based
Outline: (§3)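 THP-1 cells (1 × 10⁶/ml) were held 24 h with or without 100 nM FSL-1, washed, then given 100 μM resveratrol or 0.1% DMSO for 1 h. Heat-killed FITC-E. coli (1:100) was added for 1 h, cells were stained with concanavalin A, fixed in 3% paraformaldehyde and imaged by confocal microscopy. Readouts: particles per cell among 3,500 cells; % cells with bacteria per field (>100 cells), 25 fields.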

[6] = test system: HEK293; test: Inhibition of FSL1-induced NF-kappaB activation in HEK293 cells expressing TLR2 pretreated for 1 hr before 6 hrs-FSL1 stimulation by luciferase reporter gene assay; type: cell-based; settings: Homo sapiens
Outline: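 293/TLR2 cells (1 × 10⁵/well) were transfected with 50 ng pNF-κB-Luc, 5 ng pRL-TK and 445 ng pcDNA3. After 24 h they were pretreated 1 h with resveratrol, then stimulated 6 h serum-free with FSL-1 (1, 10, 100 nM) or heat-killed E. coli or S. aureus (1:1, 1:10, 1:100). Dual luciferase readout, triplicates.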

[7] = test system: THP-1; test: Inhibition of FSL-1-induced increase in phagocytosis of FITC-conjugated Staphylococcus aureus 209P in human THP1 cells using trypan blue staining after 20 mins by flow cytometry; type: functional, cell-based
Outline: (§4)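 THP-1 or RAW264.7 cells (1 × 10⁶/ml) were pretreated 24 h with FSL-1 (0, 1, 10, 100 nM), washed, then given resveratrol (10, 50, 100 μM) for 1 h serum-free. Heat-killed FITC-E. coli (1:10) or FITC-S. aureus (1:100) followed. Surface fluorescence was quenched with 0.2% trypan blue and cells fixed in 1% paraformaldehyde. Flow cytometry mean fluorescence intensity, triplicates.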

[8] = test system: THP-1; test: Inhibition of phagocytosis of FITC-conjugated Staphylococcus aureus 209P in human THP1 cells using trypan blue staining after 20 mins by flow cytometry; type: functional, cell-based
[9] = test system: THP-1; test: Inhibition of phagocytosis of FITC-conjugated Escherichia coli K12 in human THP1 cells using trypan blue staining after 80 mins by flow cytometry; type: functional, cell-based; outline: as §2
[10] = test system: THP-1; test: Inhibition of phagocytosis of FITC-conjugated Staphylococcus aureus 209P in human THP1 cells using trypan blue staining after 40 mins by flow cytometry; type: functional, cell-based
[11] = test system: RAW264.7; test: Inhibition of heat killed Staphylococcus aureus 209P-induced TNF alpha production in mouse RAW264.7 cells at 1 to 100 uM after 6 hrs by ELISA; type: functional, cell-based
Outline: (§5)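 THP-1 or RAW264.7 cells (1 × 10⁶/well, 16 h) were washed and pretreated 1 h with resveratrol. Serum-free stimulation with heat-killed E. coli or S. aureus at 1:100 followed for 0, 2, 4 or 6 h. TNF-α in supernatants (400 × g spin) was measured by ELISA: human kit for THP-1, mouse kit for RAW264.7. Triplicates.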

[12] = test system: THP-1; test: Inhibition of FSL-1-induced increase in phagocytosis of FITC-conjugated Escherichia coli K12 in human THP1 cells assessed as reduction in number of phagocytosing bacteria to total number of cells after 1 hr by CLSM; type: functional, cell-based; outline: as §3
[13] = test system: THP-1; test: Inhibition of FSL1-induced upregulation of dectin-1 mRNA expression in human THP1 cells at 100 uM after 1 hr by RT-PCR; type: functional, cell-based
Outline: (§6)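 Serum-free THP-1 cells primed 24 h with 100 nM FSL-1 were given 100 μM resveratrol or 0.1% DMSO for 1 h. Total RNA from 5 × 10⁶ cells was reverse-transcribed with oligo(dT) and PCR-amplified for MSR1, CD36, DC-SIGN and Dectin-1 (30 cycles) with β-actin as reference (25 cycles). Products were resolved on 3% agarose with ethidium bromide.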

[14] = test system: THP-1; test: Inhibition of FSL1-induced upregulation of DC-SIGN mRNA expression in human THP1 cells at 100 uM after 1 hr by RT-PCR; type: functional, cell-based; outline: as §6
[15] = test system: THP-1; test: Inhibition of phagocytosis of FITC-conjugated Escherichia coli K12 in human THP1 cells assessed as reduction in ratio of number of bacterial cells to phagocytes using trypan blue staining by flow cytometry; type: functional, cell-based; outline: as §1
[16] = test system: HEK293; test: Inhibition of heat killed Staphylococcus aureus 209P-induced nuclear translocation of p65 element of NF-kappaB in HEK293 cells expressing TLR2 at 100 uM pretreated for 1 hr before 6 hrs heat killed bacterial stimulation by immunostaining method; type: cell-based; settings: Homo sapiens
Outline: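 293/TLR2 cells on poly-L-lysine coverslips were given 100 μM resveratrol or 0.1% DMSO for 1 h, then heat-killed E. coli or S. aureus (1:100) for 6 h. Cells were fixed in methanol at −20°C for 5 min and stained with rabbit anti-p65 pAb (1 μg/ml, 45 min RT), then Alexa 594 anti-rabbit IgG. Nuclear p65 was viewed by confocal microscopy.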

[17] = test system: THP-1; test: Inhibition of heat killed Escherichia coli K12-induced TNF alpha production in human THP1 cells at 1 to 100 uM after 6 hrs by ELISA; type: functional, cell-based; outline: as §5
[18] = test system: RAW264.7; test: Inhibition of FSL-1-induced increase in phagocytosis of FITC-conjugated Staphylococcus aureus 209P in mouse RAW264.7 cells using trypan blue staining after 20 mins by flow cytometry; type: functional, cell-based; outline: as §4
[19] = test system: THP-1; test: Inhibition of phagocytosis of FITC-conjugated Escherichia coli K12 in human THP1 cells using trypan blue staining after 60 mins by flow cytometry; type: functional, cell-based; outline: as §2
[20] = test system: RAW264.7; test: Inhibition of phagocytosis of FITC-conjugated Escherichia coli K12 in mouse RAW264.7 cells using trypan blue staining after 80 mins by flow cytometry; type: functional, cell-based; outline: as §2
[21] = test system: RAW264.7; test: Inhibition of heat killed Escherichia coli K12-induced TNF alpha production in mouse RAW264.7 cells at 1 to 100 uM after 6 hrs by ELISA; type: functional, cell-based; outline: as §5

Measured: Activity

Oc1ccc(/C=C/c2cc(O)cc(O)c2)cc1
active: [1] Dose-dependent effect | [2] Dose-dependent effect | [3] | [4] Dose-dependent effect | [5] | [6] Dose-dependent effect | [7] Dose-dependent effect | [8] Dose-dependent effect | [9] Dose-dependent effect | [10] Dose-dependent effect | [11] | [12] | [13] | [14] | [15] | [16] | [17] | [18] Dose-dependent effect | [19] Dose-dependent effect | [20] Dose-dependent effect | [21]
